Measurements published in ChEMBL document CHEMBL1255281, “Effects on gram-negative and gram-positive bacteria mediated by 5-aminolevulinic Acid and 5-aminolevulinic acid derivatives” (2008).
Active and inactive are the calls of the source. The rule behind the calls is not given here.

Legend:
Escherichia coli [1] = test: Induction of photoactive porphyrins in Escherichia coli K-12 at 10 mM exposed to irradiation at 120 J.cm2 light by HPLC; assay type: functional, organism-based
Outline: (§1)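 Cells were loaded 4 h at 37°C in the dark with substrate in PBS (pH 6.5), in parallel with the PDI samples. 10 ml of suspension was pelleted and taken up in ethanol/DMSO/acetic acid (80:20:1). Cells were broken by five 5-s sonication pulses at 0°C and centrifuged. The supernatant was run on HPLC with a gradient (acetate buffer/acetonitrile to methanol/acetonitrile) and fluorescence detection (ex 407, em 620 nm). Total porphyrins are given as pmol·10⁻⁶ CFU.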

Escherichia coli [2] = test: Antibacterial activity against Escherichia coli K-12 assessed as reduction in microbial viability incubated at 10 mM followed by irradiation at 120 J.cm2 light; assay type: functional, organism-based
Outline: (§2)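 Log-phase cells (OD600 ~0.30) washed twice in PBS (0.1 N, pH 6.5), pelleted, resuspended in freshly made substrate in the same PBS and kept 4 h at 37°C in the dark with shaking. About 5 × 10⁷ bacteria in 2.5 ml were then exposed to white halogen light for 40 min (120 J·cm⁻²). CFU were counted by plating dilutions on Columbia agar. Survival = CFU/ml after PDI ÷ CFU/ml of initial sample; mean of n = 4 ± SD.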

Escherichia coli [3] = test: Antibacterial activity against Escherichia coli K-12 assessed as reduction in microbial viability incubated at 40 mM followed by irradiation at 120 J.cm2 light; assay type: functional, organism-based; outline: as §2
Escherichia coli [4] = test: Induction of photoactive porphyrins in Escherichia coli K-12 exposed to irradiation at 120 J.cm2 light by HPLC; assay type: functional, organism-based; outline: as §1
Pseudomonas aeruginosa [5] = test: Antibacterial activity against Pseudomonas aeruginosa assessed as microbial survival fraction incubated at 1 mM followed by irradiation at 120 J.cm2 light relative to untreated control; assay type: functional; outline: as §2
Pseudomonas aeruginosa [6] = test: Induction of photoactive porphyrins in Pseudomonas aeruginosa assessed as porphyrin level per 10^-6 CFU microbial load incubated at 1 mM followed by irradiation at 120 J.cm2 light relative to untreated control; assay type: functional; outline: as §1
Escherichia coli [7] = test: Induction of photoactive porphyrins in Escherichia coli K-12 assessed as uroporphyrin level exposed to irradiation at 120 J.cm2 light by HPLC; assay type: functional, organism-based; outline: as §1
Escherichia coli [8] = test: Antibacterial activity against Escherichia coli K-12 assessed as reduction in microbial viability incubated at 40 mM for 4 hrs under dark condition; assay type: functional, organism-based
Outline: (§3)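 Dark toxicity. Washed log-phase cells (OD600 ~0.30, PBS 0.1 N pH 6.5) were held 4 h at 37°C in the dark with shaking in substrate dissolved in the same PBS and were not illuminated. CFU were counted on Columbia agar. Survival = CFU/ml of nonilluminated sample ÷ CFU/ml of initial sample; mean of n = 4 ± SD.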

Escherichia coli [9] = test: Antibacterial activity against Escherichia coli K-12 assessed as reduction in microbial viability incubated at <40 mM for 4 hrs under dark condition; assay type: functional, organism-based; outline: as §3
Escherichia coli [10] = test: Induction of photoactive porphyrins in Escherichia coli K-12 assessed as porphyrin level per 10^-6 CFU microbial load incubated at 0.1 mM followed by irradiation at 120 J.cm2 light relative to untreated control; assay type: functional; outline: as §1
Escherichia coli [11] = test: Antibacterial activity against Escherichia coli K-12 assessed as microbial survival fraction incubated at 0.1 mM followed by irradiation at 120 J.cm2 light relative to untreated control; assay type: functional; outline: as §2
Staphylococcus aureus [12] = test: Induction of photoactive porphyrins in methicillin resistant Staphylococcus aureus assessed as porphyrin level per 10^-6 CFU microbial load incubated at 10 mM followed by irradiation at 120 J.cm2 light relative to untreated control; assay type: functional
Outline: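 MRSA was washed in PBS pH 6.5 and held with substrate in PBS for 4 h in the dark at 37°C with shaking; a separate fraction was taken for porphyrin analysis. Pellets were extracted in ethanol/DMSO/acetic acid (80:20:1), sonicated 5 × 5 s at 0°C and centrifuged. Supernatant went to gradient HPLC with fluorescence detection (excitation 407, emission 620 nm). Total porphyrins are expressed as pmol·10⁻⁶ CFU.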

Staphylococcus aureus [13] = test: Antibacterial activity against methicillin resistant Staphylococcus aureus assessed as microbial survival fraction incubated at 10 mM followed by irradiation at 120 J.cm2 light relative to untreated control; assay type: functional
Outline: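 MRSA grown 48 h on Columbia sheep-blood agar, then overnight in tryptone soy broth at 37°C, brought to OD600 ~0.30 and washed twice in PBS pH 6.5. Cells were held with substrate in PBS for 4 h in the dark at 37°C with shaking. About 5 × 10⁷ bacteria were exposed to halogen white light for 40 min (120 J·cm⁻²). CFU were counted on Columbia agar; survival = N_PDI/N₀; mean of n = 4 ± SD.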

Escherichia coli [14] = test: Induction of photoactive porphyrins in Escherichia coli K-12 assessed as protoporphyrin level exposed to irradiation at 120 J.cm2 light by HPLC; assay type: functional, organism-based; outline: as §1
Escherichia coli [15] = test: Antibacterial activity against Escherichia coli Ti05 assessed as microbial survival fraction incubated at 1 mM followed by irradiation at 120 J.cm2 light relative to untreated control; assay type: functional; outline: as §2
Escherichia coli [16] = test: Induction of photoactive porphyrins in Escherichia coli Ti05 assessed as porphyrin level per 10^-6 CFU microbial load incubated at 1 mM followed by irradiation at 120 J.cm2 light relative to untreated control; assay type: functional; outline: as §1
Escherichia coli [17] = test: Antibacterial activity against Escherichia coli K-12 assessed as reduction in microbial viability incubated at 0.1 mM followed by irradiation at 120 J.cm2 light; assay type: functional, organism-based; outline: as §2
Escherichia coli [18] = test: Induction of photoactive porphyrins in Escherichia coli K-12 assessed as porphyrin 7-CP level exposed to irradiation at 120 J.cm2 light by HPLC; assay type: functional, organism-based; outline: as §1
Escherichia coli [19] = test: Induction of photoactive porphyrins in Escherichia coli K-12 assessed as porphyrin level per 10^-6 CFU microbial load incubated at 10 mM followed by irradiation at 120 J.cm2 light relative to untreated control; assay type: functional; outline: as §1
Escherichia coli [20] = test: Antibacterial activity against Escherichia coli K-12 assessed as reduction in microbial viability incubated at 30 mM for 4 hrs under dark condition; assay type: functional, organism-based; outline: as §3
Escherichia coli [21] = test: Induction of photoactive porphyrins in Escherichia coli Ti05 assessed as porphyrin level per 10^-6 CFU microbial load incubated at 10 mM followed by irradiation at 120 J.cm2 light relative to untreated control; assay type: functional; outline: as §1
Pseudomonas aeruginosa [22] = test: Induction of photoactive porphyrins in Pseudomonas aeruginosa assessed as porphyrin level per 10^-6 CFU microbial load incubated at 10 mM followed by irradiation at 120 J.cm2 light relative to untreated control
Pseudomonas aeruginosa [23] = test: Antibacterial activity against Pseudomonas aeruginosa assessed as microbial survival fraction incubated at 10 mM followed by irradiation at 120 J.cm2 light relative to untreated control; assay type: functional; outline: as §2
Escherichia coli [24] = test: Antibacterial activity against Escherichia coli K-12 assessed as microbial survival fraction incubated at 10 mM followed by irradiation at 120 J.cm2 light relative to untreated control; assay type: functional; outline: as §2
Escherichia coli [25] = test: Antibacterial activity against Escherichia coli Ti05 assessed as microbial survival fraction incubated at 10 mM followed by irradiation at 120 J.cm2 light relative to untreated control; assay type: functional; outline: as §2
Escherichia coli [26] = test: Induction of photoactive porphyrins in Escherichia coli K-12 assessed as porphyrin 6-CP level exposed to irradiation at 120 J.cm2 light by HPLC; assay type: functional, organism-based; outline: as §1
Escherichia coli [27] = test: Induction of photoactive porphyrins in Escherichia coli K-12 assessed as porphyrin 5-CP level exposed to irradiation at 120 J.cm2 light by HPLC; assay type: functional, organism-based; outline: as §1

SMILES: CCCCCCCCOC(=O)CCC(=O)CN
- Activity (Escherichia coli [1]): inactive
- growth inhibition (GI) (Escherichia coli [2]): inactive

SMILES: CCCCCCOC(=O)CCC(=O)CN
- Activity (Escherichia coli [1]): inactive
- growth inhibition (GI) (Escherichia coli [2]): inactive

SMILES: CCCCCOC(=O)CCC(=O)CN
- Activity (Escherichia coli [1]): inactive
- growth inhibition (GI) (Escherichia coli [2]): inactive

SMILES: CCCCOC(=O)CCC(=O)CN
- Activity (Escherichia coli [1]): Active
- growth inhibition (GI) (Escherichia coli [2]): Active

SMILES: NCC(=O)CCC(=O)O [AMINOLEVULINIC ACID]
- growth inhibition (GI) (Escherichia coli [3]): Active
- Activity (Escherichia coli [4]): Active
- Ratio (Pseudomonas aeruginosa [5]): 0.0019
- Activity (Pseudomonas aeruginosa [6]): 34.5 pmol
- Activity (Escherichia coli [7]): Active
- growth inhibition (GI) (Escherichia coli [8]): Active
- growth inhibition (GI) (Escherichia coli [9]): inactive
- Activity (Escherichia coli [10]): 7.5 pmol
- Ratio (Escherichia coli [11]): 0.00048
- Activity (Staphylococcus aureus [12]): 6.6 pmol
- Ratio (Staphylococcus aureus [13]): 5e-06
- Activity (Escherichia coli [14]): Active
- Ratio (Escherichia coli [15]): 5e-05
- Activity (Escherichia coli [16]): 5.4 pmol
- growth inhibition (GI) (Escherichia coli [17]): Active

SMILES: COC(=O)CCC(=O)CN [METHYL AMINOLEVULINATE]
- Activity (Escherichia coli [18]): Active
- Activity (Escherichia coli [19]): 12.5 pmol
- Activity (Escherichia coli [7]): Active
- growth inhibition (GI) (Escherichia coli [20]): Active
- growth inhibition (GI) (Escherichia coli [2]): Active
- Activity (Escherichia coli [21]): 10.2 pmol
- Activity (Pseudomonas aeruginosa [22]): 6 pmol
- Ratio (Pseudomonas aeruginosa [23]): 0.012
- Activity (Staphylococcus aureus [12]): 2.5 pmol
- Ratio (Escherichia coli [24]): 8.1e-06
- Ratio (Escherichia coli [25]): 2e-05
- Activity (Escherichia coli [26]): Active
- Ratio (Staphylococcus aureus [13]): 0.00078
- Activity (Escherichia coli [27]): Active
